Results taken from paper PMC2248718 (The Journal of General Physiology, 2008).
Each block holds one molecule with its values, some of them ahead of it.

Experiments:
[1] = molecular target: wild-type SUR2A/Kir6.2 KATP channels expressed in HEK293 cells (UniProt P70170+Q14654); assay: Inside-out patch-clamp of recombinant wild-type KATP channels; format: cell-based; details: WT
[2] = test system: ED mutant SUR2A/Kir6.2 channels; assay: Inside-out patch-clamp of ED domain mutant KATP channels; format: cell-based; details: ED mutants; 300 μM MgADP, channels inhibited by 300 μM ATP
Outline: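 SUR2A (wild type or ED-mutated) was transiently cotransfected with Kir6.2 (5 μg:1 μg, plus 0.5 μg GFP reporter) into HEK293 cells grown in DMEM/10% FBS/2 mM glutamine, and recorded 48–72 h later. Inside-out patches at −60 mV, 32 ± 1°C. Pipette (mM): KCl 140, CaCl₂ 1, MgCl₂ 1, HEPES-KOH 5, pH 7.3. Bath (mM): KCl 140, MgCl₂ 1, EGTA 5, HEPES-KOH 5, pH 7.3, with nucleotides and drugs added.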

[3] = test system: ED-mutated SUR2A (entire deletion and Q/N mutants) coexpressed with Kir6.2, HEK293 membranes; assay: 8-azido-[γ-32P]ATP photoaffinity labeling, post-incubation with ADP, ED mutants; format: binding; details: ED-mutated constructs; MgADP 0.05 to 1.0 mM
[4] = molecular target: wild-type SUR2A (NBD1) coexpressed with Kir6.2, HEK293 membranes (Mus musculus, UniProt P70170); assay: 8-azido-[γ-32P]ATP photoaffinity labeling, post-incubation with ADP, wild type; format: binding; details: WT; MgADP titration 0.05 to 1.0 mM
[5] = test system: SUR2A entire Q/N mutant/Kir6.2 KATP channels expressed in HEK293 cells; assay: Inside-out patch-clamp of entire Q/N mutant KATP channels; format: cell-based; details: glyburide 10 μM
[6] = molecular target: SUR2A entire deletion (Δ948–962)/Kir6.2 KATP channels expressed in HEK293 cells (UniProt P70170+Q14654, DEL948-962); assay: Inside-out patch-clamp of entire ED deletion KATP channels; format: cell-based; details: glyburide 10 μM, monophasic response

Reversal of ATP-induced channel inhibition by MgADP ([1]; 300 μM MgADP, channels inhibited by 300 μM ATP): readily reversed
MgADP concentration at maximum increase of 8-azido-[γ-32P]ATP labeling [4]: 500 µM
Structure (SMILES): Nc1ncnc2c1ncn2[C@@H]1O[C@H](COP(=O)([O-])OP(=O)([O-])O)[C@@H](O)[C@H]1O.[Mg+2] [MgADP]
Reversal of ATP-induced channel inhibition by MgADP [2]: unable to reverse such inhibition
Effect of MgADP on 8-azido-[γ-32P]ATP labeling [3]: did not affect labeling

Pattern of glyburide blockade in the presence of MgADP ([1]; glyburide 10 μM, 300 μM MgADP): both phases were blunted
Fast phase: instantaneous blockade, fraction of the channel population ([1]; glyburide 10 μM, no nucleotides): 59 ± 11%
Slow phase: gradual dissipation of channel activity ([1]; glyburide 10 μM, no nucleotides, within 2–3 min): 93 ± 3%
Glyburide-induced reduction in overall channel activity [6]: 21 ± 5%
Structure (SMILES): COc1ccc(Cl)cc1C(=O)NCCc1ccc(S(=O)(=O)NC(=O)NC2CCCCC2)cc1 [glyburide]
Glyburide responsiveness compared with wild type [5]: reduced glyburide responsiveness
Profile of glyburide inhibition in the presence of AMP-PNP ([1]; glyburide 10 μM, AMP-PNP 50 μM): indistinguishable from the effect of glyburide in the absence of nucleotides

Channel activity reversed by pinacidil against ATP inhibition ([1]; 50 μM pinacidil, 300 μM ATP, relative to activity in the absence of nucleotides): close to the maximum level
Structure (SMILES): CC(N/C(=N\C#N)Nc1ccncc1)C(C)(C)C (centres unmarked) [pinacidil]
